In ChEMBL document CHEMBL2146419, “Effects of polyphenol compounds on influenza A virus replication and definition of their mechanism of action” (Bioorg Med Chem, 2012):
The source made the active and inactive calls. The calls are words filed in the database; no cut-off is given here.

System: Influenza A virus
Experiment: Antiviral activity against Influenza virus A/Puerto Rico/8/34 H1N1 infected in dog MDCK cells at 10 ug/mL incubated for 2 hrs post-infection followed by compound washout measured after 24 hrs by hemagglutininating unit assay
Type: functional, organism-based
Details: A/Puerto Rico/8/1934(H1N1)
In short: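 Compound added to PR8-infected MDCK cells immediately after virus challenge, then removed at 2, 4, 6, 8 or 24 h p.i. Supernatant virus yield was measured by HAU at 24 h p.i. and expressed as a percentage of DMSO-treated control infected cells. Means of two experiments, each in duplicate.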

Compound: O=C(/C=C/c1ccc(O)cc1)c1ccc(O)cc1O [ISOLIQUIRITIGENIN]
- Activity: inactive
